Test results: ChEMBL document CHEMBL4414639, “Synthesis, Pharmacological Characterization, and Structure-Activity Relationships of Noncanonical Selective Agonists for α7 nAChRs” (J Med Chem, 2019)
The source made the active and inactive calls. No cut-off for these calls is given here.

molecular target: T1, Neuronal acetylcholine receptor subunit alpha-7 (Homo sapiens, UniProt P36544); assay: Agonist activity at alpha7 nAChR (unknown origin) transfected in HEK cells assessed as increase in intracellular calcium release incubated for 30 mins by FRET assay; format: cell-based
T1 sequence (P36544 whole entry): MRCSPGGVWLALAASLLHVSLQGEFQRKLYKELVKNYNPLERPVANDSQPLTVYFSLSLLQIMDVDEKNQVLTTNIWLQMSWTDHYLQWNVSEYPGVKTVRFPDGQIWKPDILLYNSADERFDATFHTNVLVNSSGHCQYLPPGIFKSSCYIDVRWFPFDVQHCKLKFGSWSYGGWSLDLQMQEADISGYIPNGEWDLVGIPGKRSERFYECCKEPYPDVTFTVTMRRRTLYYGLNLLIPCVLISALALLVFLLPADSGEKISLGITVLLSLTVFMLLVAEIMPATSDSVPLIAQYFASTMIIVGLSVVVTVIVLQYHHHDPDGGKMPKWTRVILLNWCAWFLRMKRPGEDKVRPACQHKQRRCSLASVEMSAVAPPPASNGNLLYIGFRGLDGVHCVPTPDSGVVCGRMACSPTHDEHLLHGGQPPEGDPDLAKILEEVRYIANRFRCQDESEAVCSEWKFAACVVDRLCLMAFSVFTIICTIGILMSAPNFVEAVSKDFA
Summary of the method: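 Stable HEK cell line expressing α7 nAChR with TN-XXL FRET calcium biosensor (CNiFER), in DMEM with 10% FBS at 37 °C, 6% CO2. Cells preincubated 30 min at 37 °C in aCSF with PNU-120596 (10 µM final). FRET ratio (527/485 nm, 436 nm excitation) read at 37 °C over 120 s, agonist injected at 30 s, triplicate wells. EC50 from variable-slope sigmoidal fit of mean peak ratios, normalized to 316 µM response.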

| SMILES | EC50 [nM] |
| --- | --- |
| COc1ccc(-c2cc(N(Cc3ccccn3)Cc3ccccn3)nc(N)n2)c(OC)c1 | 70 |
| Nc1nc(-c2ccsc2)cc(N(Cc2ccccn2)Cc2ccccn2)n1 | 500 |
| COc1ccccc1-c1cc(N(Cc2ccccn2)Cc2ccccn2)nc(N)n1 | 70 |

molecular target: T2, 5-hydroxytryptamine receptor 3A (Homo sapiens) (UniProt P46098); assay: Antagonist activity at 5HT3A (unknown origin) transfected in HEK cells assessed as decrease in agonist-induced intracellular calcium release incubated for 30 mins by FRET assay; format: cell-based
T2 sequence (whole entry): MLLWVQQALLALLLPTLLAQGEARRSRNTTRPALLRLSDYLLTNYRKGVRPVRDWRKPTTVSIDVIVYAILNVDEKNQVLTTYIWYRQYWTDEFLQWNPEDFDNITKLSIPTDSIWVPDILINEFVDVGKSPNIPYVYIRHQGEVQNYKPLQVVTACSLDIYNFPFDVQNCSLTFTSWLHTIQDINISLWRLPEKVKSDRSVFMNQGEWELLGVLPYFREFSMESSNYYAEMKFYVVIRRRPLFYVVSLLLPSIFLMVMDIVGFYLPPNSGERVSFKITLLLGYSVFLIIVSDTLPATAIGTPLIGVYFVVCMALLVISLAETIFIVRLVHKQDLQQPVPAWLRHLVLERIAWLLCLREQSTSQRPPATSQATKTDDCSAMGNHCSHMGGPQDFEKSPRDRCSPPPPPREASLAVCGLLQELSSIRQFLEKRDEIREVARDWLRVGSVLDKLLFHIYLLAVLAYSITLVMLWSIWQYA
Summary of the method: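 CNiFER HEK cell monolayers stably expressing the receptor. Test compound at three concentrations in aCSF, preincubated 30 min at 37 °C, 6% CO2, before agonist addition: epibatidine for α4β2, 5-HT for 5-HT3A. TN-XXL FRET ratio (527/485 nm) read over 120 s at 37 °C, agonist injected at 30 s, triplicate wells. Agonist EC50 shifts fitted. KA computed as [A]/(DR−1) (competitive) or [A]/(Δmax/Δ−1) (noncompetitive). At least three independent experiments. α4β2 stoichiometry not distinguished.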

| SMILES | Ka [µM] |
| --- | --- |
| COc1ccc(-c2cc(N(Cc3ccccn3)Cc3ccccn3)nc(N)n2)c(OC)c1 | > 10 |
| c1ccc(CN(Cc2ccccn2)c2cc(N3CCOCC3)ncn2)nc1 | > 10 |
| Nc1nc(-c2ccsc2)cc(N(Cc2ccccn2)Cc2ccccn2)n1 | > 10 |
| COc1cccc(OC)c1-c1cc(N(Cc2ccccn2)Cc2ccccn2)nc(N)n1 | > 10 |
| COc1ccccc1-c1cc(N(Cc2ccccn2)Cc2ccccn2)nc(N)n1 | > 10 |

More lines, now with the values ahead:

| Ka [µM] | SMILES |
| --- | --- |
| > 10 | COc1ncccc1-c1cc(N(Cc2ccccn2)Cc2ccccn2)nc(N)n1 |
| 2.2 | CSc1nc(-c2ccsc2)cc(N(Cc2ccccn2)Cc2ccccn2)n1 |
| 5.5 | CC(C)COc1ccccc1-c1cc(N(Cc2ccccn2)Cc2ccccn2)nc(N)n1 |
| > 10 | COc1ccccc1-c1cc(N(Cc2ccccn2)Cc2ccccn2)nc([S+](C)[O-])n1 (stereo unspecified) |
| > 10 | CSc1ccccc1-c1cc(N(Cc2ccccn2)Cc2ccccn2)nc(N)n1 |
| 8.4 | Fc1ccccc1-c1cc(N(Cc2ccccn2)Cc2ccccn2)ncn1 |

molecular target: T1, Neuronal acetylcholine receptor subunit alpha-7; assay: Agonist activity at human alpha7 nAChR transfected in HEK cells assessed as increase in intracellular calcium release incubated for 30 mins in presence of PNU-120596 by FRET assay; format: cell-based
Summary of the method: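 HEK cell line stably expressing α7 nAChR and the CNiFER (TN-XXL) biosensor, grown in DMEM + 10% FBS, 1% glutamine, 37 °C, 6% CO2. Cells preincubated 30 min at 37 °C in aCSF containing 10 μM PNU-120596 (final). Agonist injected at 30 s. FRET ratio (527/485 nm) followed over 120 s at 37 °C, triplicate wells. EC50 from variable-slope sigmoidal fit of mean peak ratios, normalized to the 316 μM response.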

| SMILES | EC50 [nM] |
| --- | --- |
| c1ccc(CN(Cc2ccccn2)c2cc(N3CCOCC3)ncn2)nc1 | > 13300 |
| COc1cccc(OC)c1-c1cc(N(Cc2ccccn2)Cc2ccccn2)nc(N)n1 | 5400 |

Continued, values first:

| EC50 [nM] | SMILES |
| --- | --- |
| 230 | COc1ncccc1-c1cc(N(Cc2ccccn2)Cc2ccccn2)nc(N)n1 |
| 1800 | CSc1nc(-c2ccsc2)cc(N(Cc2ccccn2)Cc2ccccn2)n1 |
| 1600 | CC(C)COc1ccccc1-c1cc(N(Cc2ccccn2)Cc2ccccn2)nc(N)n1 |
| 920 | COc1ccccc1-c1cc(N(Cc2ccccn2)Cc2ccccn2)nc([S+](C)[O-])n1 (stereo unspecified) |
| 240 | CSc1ccccc1-c1cc(N(Cc2ccccn2)Cc2ccccn2)nc(N)n1 |
| 360 | Fc1ccccc1-c1cc(N(Cc2ccccn2)Cc2ccccn2)ncn1 |

molecular target: T1, Neuronal acetylcholine receptor subunit alpha-7; assay: Agonist activity at human alpha7 nAChR expressed in Xenopus laevis oocytes assessed as increase in channel currents at 30 uM at -60 mV holding potential by two electrode voltage clamp assay; format: cell-based
Summary of the method: (§1)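 Oocytes expressing human α7 nAChR (with human RIC-3 cDNA available), clamped at -60 mV in Ringer's pH 7.2 with 1 µM atropine, 2 mL/min flow. Drug applied 12 s, 211 s washout. Responses normalized to mean of two 60 µM ACh precontrol responses per oocyte. Data from six cells. Concentration-response data fit to the Hill equation. Sequence included 30 µM test compound, then 60 µM ACh, then 10 µM PNU-120596.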

| SMILES | Activity |
| --- | --- |
| COc1ccccc1-c1cc(N(Cc2ccccn2)Cc2ccccn2)nc(N)n1 | Active |

molecular target: T1, Neuronal acetylcholine receptor subunit alpha-7; assay: Agonist activity at human alpha7 nAChR expressed in Xenopus laevis oocytes assessed as increase in channel currents at -60 mV holding potential by two electrode voltage clamp assay relative Ach; format: cell-based; summary of the method: as §1

| SMILES | EC50 [nM] | Imax |
| --- | --- | --- |
| COc1ccccc1-c1cc(N(Cc2ccccn2)Cc2ccccn2)nc(N)n1 | 350 | 0.98 |

molecular target: T1, Neuronal acetylcholine receptor subunit alpha-7; assay: Inhibition of human alpha7 nAChR expressed in Xenopus laevis oocytes assessed as decrease in ACh-induced channel currents at -60 mV holding potential by two electrode voltage clamp assay; format: cell-based
Summary of the method: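 Human α7 nAChR in oocytes under two-electrode voltage clamp at -60 mV, Ringer's pH 7.2, 2 mL/min. Test compound applied 12 s with 211 s washout, then 60 µM ACh applied. ACh response normalized to the mean of two ACh precontrols per oocyte. Inhibition concentration-response curves from six cells, Hill equation fit.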

| SMILES | IC50 [nM] |
| --- | --- |
| COc1ccccc1-c1cc(N(Cc2ccccn2)Cc2ccccn2)nc(N)n1 | 370 |

species: Mus musculus; assay: Agonist activity at mouse alpha1beta1epsilondelta nAChR expressed in Xenopus laevis oocytes assessed as increase in channel currents at 30 uM at -60 mV holding potential by two electrode voltage clamp assay; format: cell-based
Summary of the method: (§2)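 Two-electrode voltage clamp on oocytes at -60 mV in Ringer's (115 mM NaCl, 2.5 mM KCl, 1.8 mM CaCl2, 10 mM HEPES, 1 µM atropine, pH 7.2), 4 mL/min flow. Test compound applied 6 s, then 271 s washout. Normalized to mean of two ACh precontrols: 30 µM for α1β1εδ, 100 µM for α3β4, 100 µM for LS α4β2, 10 µM for HS α4β2.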

| SMILES | Activity |
| --- | --- |
| COc1ccccc1-c1cc(N(Cc2ccccn2)Cc2ccccn2)nc(N)n1 | inactive |

molecular target: T3, Neuronal acetylcholine receptor; alpha3/beta4 (Homo sapiens) (UniProt P30926+P32297); assay: Agonist activity at human alpha3beta4 nAChR expressed in Xenopus laevis oocytes assessed as increase in channel currents at 30 uM at -60 mV holding potential by two electrode voltage clamp assay; format: cell-based; summary of the method: as §2

| SMILES | Activity |
| --- | --- |
| COc1ccccc1-c1cc(N(Cc2ccccn2)Cc2ccccn2)nc(N)n1 | inactive |

molecular target: T4, Neuronal acetylcholine receptor; alpha4/beta2 (Homo sapiens) (UniProt P17787+P43681); assay: Agonist activity at human (alpha4)2 (beta2)3 nAChR expressed in Xenopus laevis oocytes assessed as increase in channel currents at 30 uM at -60 mV holding potential by two electrode voltage clamp assay; format: cell-based; summary of the method: as §2

| SMILES | Activity |
| --- | --- |
| COc1ccccc1-c1cc(N(Cc2ccccn2)Cc2ccccn2)nc(N)n1 | inactive |

molecular target: T4, Neuronal acetylcholine receptor; alpha4/beta2 (Homo sapiens); assay: Agonist activity at human (alpha4)3 (beta2)2 nAChR expressed in Xenopus laevis oocytes assessed as increase in channel currents at 30 uM at -60 mV holding potential by two electrode voltage clamp assay; format: cell-based; summary of the method: as §2

| SMILES | Activity |
| --- | --- |
| COc1ccccc1-c1cc(N(Cc2ccccn2)Cc2ccccn2)nc(N)n1 | inactive |

species: Mus musculus; assay: Inhibition of mouse alpha1beta1epsilondelta nAChR expressed in Xenopus laevis oocytes assessed as increase in channel currents at 30 uM at -60 mV holding potential by two electrode voltage clamp assay; format: cell-based

| SMILES | inhibition activity (active/inactive) |
| --- | --- |
| COc1ccccc1-c1cc(N(Cc2ccccn2)Cc2ccccn2)nc(N)n1 | Active |

molecular target: T3, Neuronal acetylcholine receptor; alpha3/beta4 (Homo sapiens); assay: Inhibition of human alpha3beta4 nAChR expressed in Xenopus laevis oocytes assessed as increase in channel currents at 30 uM at -60 mV holding potential by two electrode voltage clamp assay; format: cell-based

| SMILES | inhibition |
| --- | --- |
| COc1ccccc1-c1cc(N(Cc2ccccn2)Cc2ccccn2)nc(N)n1 | Active |

molecular target: T4, Neuronal acetylcholine receptor; alpha4/beta2 (Homo sapiens); assay: Inhibition of human (alpha4)2 (beta2)3 nAChR expressed in Xenopus laevis oocytes assessed as increase in channel currents at 30 uM at -60 mV holding potential by two electrode voltage clamp assay; format: cell-based

| SMILES | inhibition |
| --- | --- |
| COc1ccccc1-c1cc(N(Cc2ccccn2)Cc2ccccn2)nc(N)n1 | inactive |

molecular target: T4, Neuronal acetylcholine receptor; alpha4/beta2 (Homo sapiens); assay: Inhibition of human (alpha4)3 (beta2)2 nAChR expressed in Xenopus laevis oocytes assessed as increase in channel currents at 30 uM at -60 mV holding potential by two electrode voltage clamp assay; format: cell-based

| SMILES | inhibition |
| --- | --- |
| COc1ccccc1-c1cc(N(Cc2ccccn2)Cc2ccccn2)nc(N)n1 | inactive |

molecular target: T4, Neuronal acetylcholine receptor; alpha4/beta2 (Homo sapiens); assay: Antagonist activity at alpha4beta2 nAChR (unknown origin) transfected in HEK cells assessed as decrease in epibatidine-induced intracellular calcium release incubated for 30 mins by FRET assay

| SMILES | Ka [µM] |
| --- | --- |
| COc1ccc(-c2cc(N(Cc3ccccn3)Cc3ccccn3)nc(N)n2)c(OC)c1 | 2.5 |
| c1ccc(CN(Cc2ccccn2)c2cc(N3CCOCC3)ncn2)nc1 | > 10 |
| Nc1nc(-c2ccsc2)cc(N(Cc2ccccn2)Cc2ccccn2)n1 | > 10 |
| COc1cccc(OC)c1-c1cc(N(Cc2ccccn2)Cc2ccccn2)nc(N)n1 | 7.1 |
| COc1ccccc1-c1cc(N(Cc2ccccn2)Cc2ccccn2)nc(N)n1 | 6.3 |

More lines, now with the values ahead:

| Ka [µM] | SMILES |
| --- | --- |
| > 10 | COc1ncccc1-c1cc(N(Cc2ccccn2)Cc2ccccn2)nc(N)n1 |
| 3.4 | CSc1nc(-c2ccsc2)cc(N(Cc2ccccn2)Cc2ccccn2)n1 |
| 1.3 | CC(C)COc1ccccc1-c1cc(N(Cc2ccccn2)Cc2ccccn2)nc(N)n1 |
| > 10 | COc1ccccc1-c1cc(N(Cc2ccccn2)Cc2ccccn2)nc([S+](C)[O-])n1 (stereo unspecified) |
| 4.3 | CSc1ccccc1-c1cc(N(Cc2ccccn2)Cc2ccccn2)nc(N)n1 |
| 5.6 | Fc1ccccc1-c1cc(N(Cc2ccccn2)Cc2ccccn2)ncn1 |

molecular target: T1, Neuronal acetylcholine receptor subunit alpha-7; assay: Agonist activity at human alpha7 nAChR expressed in Xenopus laevis oocytes assessed as increase in channel currents at 30 uM at -60 mV holding potential followed washout for 211 sec and then 60 uM of Ach was applied by two electrode voltage clamp assay

| SMILES | Activity |
| --- | --- |
| COc1ccccc1-c1cc(N(Cc2ccccn2)Cc2ccccn2)nc(N)n1 | inactive |
